Measured values reported in ChEMBL document CHEMBL1932971, “Synthesis of uriedo and thiouriedo derivatives of peptide conjugated heterocycles - A new class of promising antimicrobials” (2012).
≈ marks a conversion by molar mass, not a printed value. Numbered stars: 1 amine (or outer) side, 2 acyl side, 3 side chain; on linkers, the order of the positions; unused ones are H or OH. Peptide text beside a SMILES is read from it. * marks the point of attachment. Piperazinyl(4-(2,3-Cl2Ph)) = Clc1cccc(N2CCN(*)CC2)c1Cl; Thiocarbamoyl(N-4-ClPh) = S=C(Nc1ccc(Cl)cc1)*; Thiocarbamoyl(4-MeOPh) = COc1ccc(NC(=S)*)cc1; Thiocarbamoyl(N-2-FPh) = Fc1ccccc1NC(=S)*; NH(4-MeO-phenyl) = COc1ccc(N*)cc1; NH(4-Cl-phenyl) = Clc1ccc(N*)cc1; X1 = Fc1ccc2c(C3CCN(*)CC3)noc2c1; NH(2-F-phenyl) = Fc1ccccc1N*; CO = O=C([*:1])[*:2]

Key:
Type in all cases: functional
[1] = tested on: Escherichia coli; experiment: Antibacterial activity against Escherichia coli at 30 ug/ml after 24 hrs by agar well diffusion method; details: read-out: DIZ
How it was run: (§1)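 Agar well diffusion. Inocula were grown in nutrient broth at 37 °C for 24 h, then subcultured in nutrient broth at room temperature. Compounds were made as a 1 mg/mL DMSO stock and diluted to 30 µg/mL final. Nutrient agar plates were spread-inoculated and 6 mm wells each got 0.1 mL. Controls were amoxicillin (reference) and DMSO (negative). Incubation was 24 h at 37 °C. Inhibition zone was measured in mm as the mean of three determinations.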

[2] = tested on: Xanthomonas oryzae; experiment: Antibacterial activity against Xanthomonas oryzae at 30 ug/ml after 24 hrs by agar well diffusion method; details: read-out: DIZ
[3] = tested on: Klebsiella pneumoniae; experiment: Antibacterial activity against Klebsiella pneumoniae at 30 ug/ml after 24 hrs by agar well diffusion method; details: read-out: DIZ; how it was run: as §1
[4] = tested on: Staphylococcus aureus; experiment: Antibacterial activity against coagulase-positive Staphylococcus aureus at 30 ug/ml after 24 hrs by agar well diffusion method; details: read-out: DIZ; how it was run: as §1
[5] = tested on: Escherichia coli; experiment: Antibacterial activity against Escherichia coli after 24 hrs by microdilution method
[6] = tested on: Xanthomonas oryzae; experiment: Antibacterial activity against Xanthomonas oryzae after 24 hrs by microdilution method
[7] = tested on: Klebsiella pneumoniae; experiment: Antibacterial activity against Klebsiella pneumoniae after 24 hrs by microdilution method
[8] = tested on: Staphylococcus aureus; experiment: Antibacterial activity against coagulase-positive Staphylococcus aureus after 24 hrs by microdilution method
[9] = tested on: Aspergillus niger; experiment: Antifungal activity against Aspergillus niger at 30 ug/ml after 72 hrs by agar well diffusion method; details: read-out: DIZ
How it was run: (§2)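 Fungal well diffusion. Inocula were subcultured in nutrient broth for one day, then spread on solidified medium. Compounds were made as a 1 mg/mL DMSO stock and diluted to 30 µg/mL final. Each 6 mm well got 0.1 mL. Controls were bavistin (reference) and DMSO (negative). Plates stood for 3 days at room temperature. Inhibition zone was measured in mm as the mean of three determinations.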

[10] = tested on: Aspergillus flavus; experiment: Antifungal activity against Aspergillus flavus at 30 ug/ml after 72 hrs by agar well diffusion method; details: read-out: DIZ; how it was run: as §2
[11] = tested on: Fusarium oxysporum; experiment: Antifungal activity against Fusarium oxysporum at 30 ug/ml after 72 hrs by agar well diffusion method; details: read-out: DIZ; how it was run: as §2
[12] = tested on: Aspergillus niger; experiment: Antifungal activity against Aspergillus niger after 72 hrs by microdilution method
[13] = tested on: Aspergillus flavus; experiment: Antifungal activity against Aspergillus flavus after 72 hrs by microdilution method
[14] = tested on: Fusarium oxysporum; experiment: Antifungal activity against Fusarium oxysporum after 72 hrs by microdilution method

Row | Compound | zone of inhibition at 30 µg/mL [1] | zone of inhibition at 30 µg/mL [2] | zone of inhibition at 30 µg/mL [3] | zone of inhibition at 30 µg/mL [4] | MIC [5] | MIC [6] | MIC [7] | MIC [8] | zone of inhibition at 30 µg/mL [9] | zone of inhibition at 30 µg/mL [10] | zone of inhibition at 30 µg/mL [11] | MIC [12] | MIC [13] | MIC [14]
1 | O=C(CNC(=S)Nc1ccc(Cl)cc1)N[C@@H](Cc1ccccc1)C(=O)NCC(=O)N[C@@H](Cc1ccccc1)C(=O)N1CCC[C@H]1C(=O)N1CCN(c2cccc(Cl)c2Cl)CC1 ({Thiocarbamoyl(N-4-ClPh)}-GFGFP-{Piperazinyl(4-(2,3-Cl2Ph))}) | 32 mm | 33 mm | 32 mm | 30 mm | 6.75 µg/mL (≈ 7.45 µM) | 6.75 µg/mL (≈ 7.45 µM) | 5 µg/mL (≈ 5.52 µM) | 6.25 µg/mL (≈ 6.9 µM) | 34 mm | 30 mm | 31 mm | 5 µg/mL (≈ 5.52 µM) | 6.5 µg/mL (≈ 7.17 µM) | 6.25 µg/mL (≈ 6.9 µM)
2 | CC(C)[C@H](NC(=O)CNC(=O)Nc1ccccc1F)C(=O)NCC(=O)N[C@H](C(=O)N1CCC[C@H]1C(=O)N1CCC(c2noc3cc(F)ccc23)CC1)C(C)C ({NH(2-F-phenyl)-CO}-GVGVP-X1) | 34 mm | 35 mm | 33 mm | 30 mm | 7.75 µg/mL (≈ 10.1 µM) | 6.75 µg/mL (≈ 8.8 µM) | 5.25 µg/mL (≈ 6.85 µM) | 6.75 µg/mL (≈ 8.8 µM) | 36 mm | 32 mm | 33 mm | 5 µg/mL (≈ 6.52 µM) | 5.75 µg/mL (≈ 7.5 µM) | 7 µg/mL (≈ 9.13 µM)
3 | CC(C)[C@H](NC(=O)CNC(=S)Nc1ccc(Cl)cc1)C(=O)NCC(=O)N[C@H](C(=O)N1CCC[C@H]1C(=O)N1CCN(c2cccc(Cl)c2Cl)CC1)C(C)C ({Thiocarbamoyl(N-4-ClPh)}-GVGVP-{Piperazinyl(4-(2,3-Cl2Ph))}) | 29 mm | 31 mm | 24 mm | 26 mm | 9.5 µg/mL (≈ 11.7 µM) | 8.75 µg/mL (≈ 10.8 µM) | 7 µg/mL (≈ 8.64 µM) | 9 µg/mL (≈ 11.1 µM) | 32 mm | 24 mm | 29 mm | 6.75 µg/mL (≈ 8.33 µM) | 7.75 µg/mL (≈ 9.56 µM) | 8.75 µg/mL (≈ 10.8 µM)
4 | O=C(CNC(=S)Nc1ccccc1F)NCC(=O)N[C@@H](Cc1ccccc1)C(=O)N1CCC[C@H]1C(=O)N1CCC(c2noc3cc(F)ccc23)CC1 ({Thiocarbamoyl(N-2-FPh)}-GGFP-X1) | 32 mm | 30 mm | 28 mm | 26 mm | 11.5 µg/mL (≈ 15.7 µM) | 8.5 µg/mL (≈ 11.6 µM) | 8.25 µg/mL (≈ 11.3 µM) | 10.2 µg/mL (≈ 14 µM) | 35 mm | 30 mm | 32 mm | 8.5 µg/mL (≈ 11.6 µM) | 12.2 µg/mL (≈ 16.7 µM) | 13.2 µg/mL (≈ 18.1 µM)
5 | CC(C)[C@H](NC(=O)CNC(=S)Nc1ccccc1F)C(=O)NCC(=O)N[C@H](C(=O)N1CCC[C@H]1C(=O)N1CCC(c2noc3cc(F)ccc23)CC1)C(C)C ({Thiocarbamoyl(N-2-FPh)}-GVGVP-X1) | 35 mm | 36 mm | 35 mm | 31 mm | 7.25 µg/mL (≈ 9.26 µM) | 6.25 µg/mL (≈ 7.98 µM) | 5 µg/mL (≈ 6.39 µM) | 6.25 µg/mL (≈ 7.98 µM) | 37 mm | 33 mm | 35 mm | 4.75 µg/mL (≈ 6.07 µM) | 5.5 µg/mL (≈ 7.03 µM) | 6.75 µg/mL (≈ 8.62 µM)
6 | O=C(CNC(=S)Nc1ccccc1F)N[C@@H](Cc1ccccc1)C(=O)NCC(=O)N[C@@H](Cc1ccccc1)C(=O)N1CCC[C@H]1C(=O)N1CCC(c2noc3cc(F)ccc23)CC1 ({Thiocarbamoyl(N-2-FPh)}-GFGFP-X1) | 41 mm | 41 mm | 37 mm | 36 mm | 4.75 µg/mL (≈ 5.4 µM) | 4.75 µg/mL (≈ 5.4 µM) | 3 µg/mL (≈ 3.41 µM) | 4 µg/mL (≈ 4.55 µM) | 41 mm | 36 mm | 40 mm | 3 µg/mL (≈ 3.41 µM) | 4.5 µg/mL (≈ 5.12 µM) | 4 µg/mL (≈ 4.55 µM)
7 | O=C(CNC(=S)Nc1ccc(Cl)cc1)N[C@@H](Cc1ccccc1)C(=O)NCC(=O)N[C@@H](Cc1ccccc1)C(=O)N1CCC[C@H]1C(=O)N1CCC(c2noc3cc(F)ccc23)CC1 ({Thiocarbamoyl(N-4-ClPh)}-GFGFP-X1) | 35 mm | 36 mm | 34 mm | 32 mm | 6 µg/mL (≈ 6.7 µM) | 6.25 µg/mL (≈ 6.98 µM) | 4.5 µg/mL (≈ 5.03 µM) | 5.75 µg/mL (≈ 6.42 µM) | 39 mm | 32 mm | 36 mm | 4.5 µg/mL (≈ 5.03 µM) | 6 µg/mL (≈ 6.7 µM) | 5.75 µg/mL (≈ 6.42 µM)
8 | CC(C)[C@H](NC(=O)CNC(=O)Nc1ccccc1F)C(=O)NCC(=O)N[C@H](C(=O)N1CCC[C@H]1C(=O)N1CCN(c2cccc(Cl)c2Cl)CC1)C(C)C ({NH(2-F-phenyl)-CO}-GVGVP-{Piperazinyl(4-(2,3-Cl2Ph))}) | 33 mm | 34 mm | 32 mm | 29 mm | 8.25 µg/mL (≈ 10.6 µM) | 7.25 µg/mL (≈ 9.32 µM) | 6 µg/mL (≈ 7.71 µM) | 7.25 µg/mL (≈ 9.32 µM) | 35 mm | 31 mm | 32 mm | 5.5 µg/mL (≈ 7.07 µM) | 6.25 µg/mL (≈ 8.04 µM) | 7.5 µg/mL (≈ 9.64 µM)
9 | O=C(CNC(=O)Nc1ccccc1F)N[C@@H](Cc1ccccc1)C(=O)NCC(=O)N[C@@H](Cc1ccccc1)C(=O)N1CCC[C@H]1C(=O)N1CCC(c2noc3cc(F)ccc23)CC1 ({NH(2-F-phenyl)-CO}-GFGFP-X1) | 39 mm | 40 mm | 36 mm | 34 mm | 5 µg/mL (≈ 5.79 µM) | 5 µg/mL (≈ 5.79 µM) | 3.25 µg/mL (≈ 3.77 µM) | 4.25 µg/mL (≈ 4.93 µM) | 40 mm | 35 mm | 39 mm | 3.25 µg/mL (≈ 3.77 µM) | 4.75 µg/mL (≈ 5.5 µM) | 4.25 µg/mL (≈ 4.93 µM)
10 | O=C(CNC(=O)Nc1ccc(Cl)cc1)N[C@@H](Cc1ccccc1)C(=O)NCC(=O)N[C@@H](Cc1ccccc1)C(=O)N1CCC[C@H]1C(=O)N1CCC(c2noc3cc(F)ccc23)CC1 ({NH(4-Cl-phenyl)-CO}-GFGFP-X1) | 34 mm | 35 mm | 33 mm | 31 mm | 6.25 µg/mL (≈ 7.11 µM) | 6.5 µg/mL (≈ 7.39 µM) | 4.75 µg/mL (≈ 5.4 µM) | 6 µg/mL (≈ 6.82 µM) | 38 mm | 31 mm | 35 mm | 4.75 µg/mL (≈ 5.4 µM) | 6.25 µg/mL (≈ 7.11 µM) | 6 µg/mL (≈ 6.82 µM)
11 | COC(=O)Nc1nc2ccccc2[nH]1 [CARBENDAZIM] | – | – | – | – | – | – | – | – | 12 mm | 9 mm | 10 mm | 22 µg/mL (≈ 115 µM) | 26 µg/mL (≈ 136 µM) | 25 µg/mL (≈ 131 µM)
12 | CC1(C)S[C@@H]2[C@H](NC(=O)[C@H](N)c3ccc(O)cc3)C(=O)N2[C@H]1C(=O)O [AMOXICILLIN] | 12 mm | 9 mm | 8 mm | 8 mm | 24 µg/mL (≈ 65.7 µM) | 19 µg/mL (≈ 52 µM) | 20 µg/mL (≈ 54.7 µM) | 23 µg/mL (≈ 62.9 µM) | – | – | – | – | – | –
13 | O=C(Nc1ccccc1F)N[C@@H](Cc1c[nH]c2ccccc12)C(=O)N1CCN(c2cccc(Cl)c2Cl)CC1 | 9 mm | 9 mm | 10 mm | 11 mm | – | – | – | – | 10 mm | 11 mm | 7 mm | – | – | –
14 | CC[C@H](C)[C@H](NC(=O)CNC(=O)CNC(=S)Nc1ccc(OC)cc1)C(=O)N1CCC[C@H]1C(=O)N1CCC(c2noc3cc(F)ccc23)CC1 ({Thiocarbamoyl(4-MeOPh)}-GGIP-X1) | 24 mm | 20 mm | 14 mm | 16 mm | – | – | – | – | 26 mm | 22 mm | 24 mm | – | – | –
15 | CC[C@H](C)[C@H](NC(=O)CNC(=O)CNC(=S)Nc1ccc(OC)cc1)C(=O)N1CCC[C@H]1C(=O)N1CCN(c2cccc(Cl)c2Cl)CC1 ({Thiocarbamoyl(4-MeOPh)}-GGIP-{Piperazinyl(4-(2,3-Cl2Ph))}) | 23 mm | 19 mm | 13 mm | 18 mm | – | – | – | – | 25 mm | 21 mm | 23 mm | – | – | –
16 | CC[C@H](C)[C@H](NC(=O)CNC(=O)CNC(=O)Nc1ccc(OC)cc1)C(=O)N1CCC[C@H]1C(=O)N1CCC(c2noc3cc(F)ccc23)CC1 ({NH(4-MeO-phenyl)-CO}-GGIP-X1) | 22 mm | 17 mm | 16 mm | 14 mm | – | – | – | – | 23 mm | 19 mm | 21 mm | – | – | –
